How the values were obtained:
[1] = folding enthalpy; higher = less favourable; fluorescence melt of hairpins on a sequencing array, two-state fit; conditions: sodium 0.088 M
Summary of the method: (§1)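 Folding enthalpy and melting temperature come from bootstrapped two-state fits to Cy3 fluorescence of library hairpins carrying annealed Cy3 and quencher oligos on a sequenced MiSeq flow cell. Imaging was done in 50 mM Na-HEPES pH 8.0, 25 mM NaCl, stepping by 2.5 °C up to 60 °C, and signals were normalised to pre-quench Cy3 and to control constructs. Results of four replicates were combined by inverse variance, and fitted temperatures were raised by 9.35 °C to match UV melts.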

[2] = melting temperature; fluorescence melt of hairpins on a sequencing array, two-state fit, raised by 9.35 °C to match UV melts; conditions: sodium 0.088 M
Summary of the method: as §1

GCACTGCGAAAGCATGC (((.(((....))))))
folding enthalpy [1]: -20.7 kcal/mol | Tm [2]: 53.1 °C

GCACTGCGAAAGCCGTGC ((((.((....)).))))
folding enthalpy [1]: -37.2 kcal/mol | Tm [2]: 63.3 °C

GCACTGCGAAAGCGATGC (((..((....))..)))
folding enthalpy [1]: -19.7 kcal/mol | Tm [2]: 45 °C

GCACTGCGAAAGCGTTGC (((..((....))..)))
folding enthalpy [1]: -23.6 kcal/mol | Tm [2]: 45.3 °C

GCACTTGGAAACAAATGC (((.(((....))).)))
folding enthalpy [1]: -24.8 kcal/mol | Tm [2]: 35.4 °C

GCACTTGGAAACAGGTGC ((((.((....)).))))
folding enthalpy [1]: -48.4 kcal/mol | Tm [2]: 51.7 °C

GCAGAACGAAAGTTATGC (((.(((....))).)))
folding enthalpy [1]: -39.3 kcal/mol | Tm [2]: 55.4 °C

GCAGAACGAAAGTTTGC (((.(((....))))))
folding enthalpy [1]: -25.9 kcal/mol | Tm [2]: 44.7 °C

GCAGAAGAAATTCTGC ((((((....))))))
folding enthalpy [1]: -32.6 kcal/mol | Tm [2]: 52.9 °C

GCAGAAGGAAACTTCCGC ((.((((....)))).))
folding enthalpy [1]: -20.6 kcal/mol | Tm [2]: 37.5 °C

GCAGACCCGAAAGGGTGC (((..(((....))))))
folding enthalpy [1]: -14.2 kcal/mol | Tm [2]: 50.3 °C

GCAGACCGAAAGGTGTGC (((.(((....))).)))
folding enthalpy [1]: -35.8 kcal/mol | Tm [2]: 63 °C

GCAGACCGAAAGGTTTGC (((.(((....))).)))
folding enthalpy [1]: -41.6 kcal/mol | Tm [2]: 63.4 °C

GCAGACGAAAGTCTTGC ((((((....))).)))
folding enthalpy [1]: -27 kcal/mol | Tm [2]: 51.3 °C

GCAGACGGAAACATCTGC (((((.(....).)))))
folding enthalpy [1]: -29.9 kcal/mol | Tm [2]: 44.5 °C

GCAGACGGAAACGTCCGC ((.((((....)))).))
folding enthalpy [1]: -24 kcal/mol | Tm [2]: 52.6 °C

GCAGAGCGAAAGCACTGC ((((.((....)).))))
folding enthalpy [1]: -34 kcal/mol | Tm [2]: 67.4 °C

GCAGAGCGAAAGCCATGC (((..((....))..)))
folding enthalpy [1]: -18.9 kcal/mol | Tm [2]: 45.7 °C

GCAGAGCGAAAGCTATGC (((.(((....))).)))
folding enthalpy [1]: -44.8 kcal/mol | Tm [2]: 59.7 °C

GCAGAGCGAAAGCTTGC (((.(((....))))))
folding enthalpy [1]: -20.6 kcal/mol | Tm [2]: 53.7 °C

GCAGAGCGAAAGCTTGGC ((..(((....)))..))
folding enthalpy [1]: -18.8 kcal/mol | Tm [2]: 49.5 °C

GCAGAGGGAAACCTCCGC ((.((((....)))).))
folding enthalpy [1]: -26 kcal/mol | Tm [2]: 44.7 °C

GCAGAGGGAAACCTCTAC (.(((((....))))).)
folding enthalpy [1]: -14.7 kcal/mol | Tm [2]: 35.2 °C

GCAGATGGAAACATTTGC (((.(((....))).)))
folding enthalpy [1]: -33.7 kcal/mol | Tm [2]: 44.5 °C

GCAGCACGAAAGTGTGC (((.(((....))))))
folding enthalpy [1]: -18.6 kcal/mol | Tm [2]: 55.7 °C

GCAGCAGGAAACCGCTAC (.(((.(....).))).)
folding enthalpy [1]: -14.6 kcal/mol | Tm [2]: 28.1 °C

GCAGCCGAAAGGCATTGC ((((((....)))..)))
folding enthalpy [1]: -15.6 kcal/mol | Tm [2]: 41.5 °C

GCAGCCGAAAGGCTATGC ((((((....)))..)))
folding enthalpy [1]: -14 kcal/mol | Tm [2]: 47.4 °C

GCAGCGCGAAAGCCCGGC ((.(.((....)).).))
folding enthalpy [1]: -17.6 kcal/mol | Tm [2]: 39.3 °C

GCAGCGCGAAAGCCGTGC (((..((....))..)))
folding enthalpy [1]: -15.3 kcal/mol | Tm [2]: 43.9 °C

GCAGCGCGAAAGCGACGC ((..(((....)))..))
folding enthalpy [1]: -18.4 kcal/mol | Tm [2]: 60.7 °C

GCAGCGCGAAAGCTCCGC ((.(.((....)).).))
folding enthalpy [1]: -11.6 kcal/mol | Tm [2]: 37.9 °C

GCAGCGGCGAAAGCCTGC (((..(((....))))))
folding enthalpy [1]: -12.9 kcal/mol | Tm [2]: 52.2 °C

GCAGCGGGAAACCGCTAC (.(((((....))))).)
folding enthalpy [1]: -11.3 kcal/mol | Tm [2]: 40.2 °C

GCAGCGGGAAACCGTTGC (((.(((....))).)))
folding enthalpy [1]: -39.4 kcal/mol | Tm [2]: 57.9 °C

GCAGCGTCGAAAGACTGC (((..(((....))))))
folding enthalpy [1]: -14 kcal/mol | Tm [2]: 44.4 °C

GCAGCTCGAAAGAGTTGC (((.(((....))).)))
folding enthalpy [1]: -44.2 kcal/mol | Tm [2]: 59.6 °C

GCAGCTGGAAACAACTGC ((((.((....)).))))
folding enthalpy [1]: -39.9 kcal/mol | Tm [2]: 46.6 °C

GCAGGAACGAAAGTTTGC (((..(((....))))))
folding enthalpy [1]: -16.6 kcal/mol | Tm [2]: 36 °C

GCAGGCACGAAAGTGTGC (((..(((....))))))
folding enthalpy [1]: -14.9 kcal/mol | Tm [2]: 39.1 °C

GCAGGCGAAAGCCACTGC ((((((....)))..)))
folding enthalpy [1]: -15.9 kcal/mol | Tm [2]: 48 °C

GCAGGCGAAAGCCCGTGC ((((((....)))..)))
folding enthalpy [1]: -13.1 kcal/mol | Tm [2]: 43.6 °C

GCAGGCGAAAGCCTTGC ((((((....))).)))
folding enthalpy [1]: -17.6 kcal/mol | Tm [2]: 59.2 °C

GCAGGCGGAAACGCCCAC (..((((....))))..)
folding enthalpy [1]: -6.7 kcal/mol | Tm [2]: 27.1 °C

GCAGGGACGAAAGTCTGC (((..(((....))))))
folding enthalpy [1]: -23 kcal/mol | Tm [2]: 47.9 °C

GCAGGGCGAAAGCCCAGC ((.((((....)))).))
folding enthalpy [1]: -19.5 kcal/mol | Tm [2]: 68.2 °C

GCAGGGCGAAAGCCGCGC ((..(((....)))..))
folding enthalpy [1]: -22.2 kcal/mol | Tm [2]: 64.7 °C

GCAGGGCGAAAGCGATGC (((..((....))..)))
folding enthalpy [1]: -26.1 kcal/mol | Tm [2]: 57 °C

GCAGGTGCGAAAGCATGC (((..(((....))))))
folding enthalpy [1]: -13.5 kcal/mol | Tm [2]: 43.9 °C

GCAGGTGGAAACACCCAC (..((((....))))..)
folding enthalpy [1]: -10.6 kcal/mol | Tm [2]: 32.1 °C

GCAGGTGGAAACGTCTGC ((((..(....)..))))
folding enthalpy [1]: -25.7 kcal/mol | Tm [2]: 42.5 °C

GCAGTAGAAATACTGC ((((((....))))))
folding enthalpy [1]: -34.6 kcal/mol | Tm [2]: 54.8 °C

GCAGTAGGAAACTATTGC (((.(((....))).)))
folding enthalpy [1]: -26.9 kcal/mol | Tm [2]: 42.6 °C

GCAGTCACGAAAGTGTGC (((..(((....))))))
folding enthalpy [1]: -19.5 kcal/mol | Tm [2]: 38 °C

GCAGTCGAAAGACTTGC ((((((....))).)))
folding enthalpy [1]: -22.6 kcal/mol | Tm [2]: 50.4 °C

GCAGTCGCGAAAGCGTGC (((..(((....))))))
folding enthalpy [1]: -14.2 kcal/mol | Tm [2]: 46.1 °C

GCAGTGACGAAAGTCTGC (((..(((....))))))
folding enthalpy [1]: -23.8 kcal/mol | Tm [2]: 48 °C

GCAGTGCGAAAGCAAAGC ((..(((....)))..))
folding enthalpy [1]: -13.3 kcal/mol | Tm [2]: 51.3 °C

GCAGTGCGAAAGCAGAGC ((..(((....)))..))
folding enthalpy [1]: -11.6 kcal/mol | Tm [2]: 50.9 °C

GCAGTGCGAAAGCAGCGC ((..(((....)))..))
folding enthalpy [1]: -17 kcal/mol | Tm [2]: 59.7 °C

GCAGTGCGAAAGCATGC (((.(((....))))))
folding enthalpy [1]: -20.4 kcal/mol | Tm [2]: 58.7 °C

GCAGTGCGAAAGCATTGC (((.(((....))).)))
folding enthalpy [1]: -55.4 kcal/mol | Tm [2]: 58.9 °C

GCAGTGCGAAAGCGCAGC ((.(.((....)).).))
folding enthalpy [1]: -14.2 kcal/mol | Tm [2]: 62.3 °C

GCAGTGCGAAAGCGCGGC ((.(.((....)).).))
folding enthalpy [1]: -31 kcal/mol | Tm [2]: 66.7 °C

GCAGTGCGAAAGCTATGC (((..((....))..)))
folding enthalpy [1]: -17.1 kcal/mol | Tm [2]: 55.1 °C

GCAGTGGGAAACCACCAC (..((((....))))..)
folding enthalpy [1]: -12.2 kcal/mol | Tm [2]: 30.6 °C

GCAGTTCGAAAGAAGTGC (((.(((....))).)))
folding enthalpy [1]: -51 kcal/mol | Tm [2]: 56.2 °C

GCAGTTGGAAACGATTGC (((.(.(....).).)))
folding enthalpy [1]: -20.5 kcal/mol | Tm [2]: 36.1 °C

GCAGTTTCGAAAGAATGC (((..(((....))))))
folding enthalpy [1]: -12.5 kcal/mol | Tm [2]: 25.8 °C

GCATAAGGAAACTCATGC ((((.((....)).))))
folding enthalpy [1]: -25.2 kcal/mol | Tm [2]: 30.7 °C

GCATAATCGAAAGATTGC (((..(((....))))))
folding enthalpy [1]: -18.1 kcal/mol | Tm [2]: 37.2 °C

GCATACCCGAAAGGGTGC (((..(((....))))))
folding enthalpy [1]: -12.1 kcal/mol | Tm [2]: 49.7 °C

GCATACCGAAAGGTTGC (((.(((....))))))
folding enthalpy [1]: -32.3 kcal/mol | Tm [2]: 54 °C

GCATACGAAAGTAATTGC ((((((....)))..)))
folding enthalpy [1]: -13.6 kcal/mol | Tm [2]: 32.7 °C

GCATACGAAAGTACATGC ((((((....)))..)))
folding enthalpy [1]: -26.9 kcal/mol | Tm [2]: 38.9 °C

GCATACGAAAGTACCTGC ((((((....)))..)))
folding enthalpy [1]: -13.2 kcal/mol | Tm [2]: 26.6 °C

GCATACGAAAGTAGCTGC ((((((....)))..)))
folding enthalpy [1]: -23.6 kcal/mol | Tm [2]: 48.1 °C

GCATACGAAAGTAGTGC ((((((....))).)))
folding enthalpy [1]: -24.1 kcal/mol | Tm [2]: 44.6 °C

GCATACGGAAACGTATGC (((((((....)))))))
folding enthalpy [1]: -47.5 kcal/mol | Tm [2]: 67.7 °C

GCATAGCCGAAAGGCTGC (((..(((....))))))
folding enthalpy [1]: -12.6 kcal/mol | Tm [2]: 49.3 °C

GCATAGCGAAAGCAAAGC ((.(.((....)).).))
folding enthalpy [1]: -9.49 kcal/mol | Tm [2]: 32 °C

GCATAGCGAAAGCCAGGC ((.(.((....)).).))
folding enthalpy [1]: -12.3 kcal/mol | Tm [2]: 32.9 °C

GCATAGCGAAAGCCATGC ((((.((....)).))))
folding enthalpy [1]: -28.5 kcal/mol | Tm [2]: 53.3 °C

GCATAGCGAAAGCTCGGC ((..(((....)))..))
folding enthalpy [1]: -16.2 kcal/mol | Tm [2]: 36.5 °C

GCATAGCGAAAGCTTCGC ((..(((....)))..))
folding enthalpy [1]: -10.1 kcal/mol | Tm [2]: 34.6 °C

GCATAGGGAAACCTACGC ((.((((....)))).))
folding enthalpy [1]: -27.9 kcal/mol | Tm [2]: 35.9 °C

GCATATCCGAAAGGATGC (((..(((....))))))
folding enthalpy [1]: -15.2 kcal/mol | Tm [2]: 43.5 °C

GCATATCGAAAGATCTGC (((.(((....))).)))
folding enthalpy [1]: -31.2 kcal/mol | Tm [2]: 43.9 °C

GCATCAGGAAACTGGTGC (((.(((....))).)))
folding enthalpy [1]: -40.9 kcal/mol | Tm [2]: 53.4 °C

GCATCCCGAAAGGGCTGC (((.(((....))).)))
folding enthalpy [1]: -36.2 kcal/mol | Tm [2]: 56.2 °C

GCATCCGAAAGGAAGTGC ((((((....)))..)))
folding enthalpy [1]: -24.3 kcal/mol | Tm [2]: 41.3 °C
